# From PubChem
# SF1 activator: activators of human nuclear receptor SF-1. CHO-K1 Gal4-SF-1 LBD luciferase reporter; % increase over DMSO SF-1-specific signal. actives 1.9% (n = 65,000). AID 522. activation, % at 10 µM;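 active = activation above the mean activation of all tested compounds plus 3 SD, cut at about 50% in these data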
# Target sequence (Q13285 whole entry, looked up, the tested form may be a part): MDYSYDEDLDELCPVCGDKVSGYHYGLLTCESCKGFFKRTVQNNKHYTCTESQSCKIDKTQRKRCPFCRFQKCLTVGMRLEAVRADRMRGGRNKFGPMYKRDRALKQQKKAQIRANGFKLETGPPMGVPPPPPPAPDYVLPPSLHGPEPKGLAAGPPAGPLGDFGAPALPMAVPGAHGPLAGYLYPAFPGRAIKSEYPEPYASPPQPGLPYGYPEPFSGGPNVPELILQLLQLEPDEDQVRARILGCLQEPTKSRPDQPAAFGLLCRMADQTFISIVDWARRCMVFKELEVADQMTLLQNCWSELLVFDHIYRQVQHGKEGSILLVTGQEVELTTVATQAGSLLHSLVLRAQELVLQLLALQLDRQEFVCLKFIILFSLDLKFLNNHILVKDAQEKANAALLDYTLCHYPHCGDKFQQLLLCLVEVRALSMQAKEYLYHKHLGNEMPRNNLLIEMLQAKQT
#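 Material: CHO-K1 cells with Gal4–hSF-1 LBD chimera plus Gal4-driven luciferase / Input: 4,000 CHO-K1 cells per well / Incubation: compound exposure 20 h at 37 °C / Signal: luminescence read 15 min after SteadyLite luciferase reagent, after room-temperature equilibration / Read-out: percent activation versus DMSO / Benchmarks: DMSO negative control and −SF1 background wells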
# Mac1 fbg inh: inhibitors of human CD11b/CD18 binding to fibrinogen | P05107+P11215 | K562 CD11b/CD18 adhesion to fibrinogen, ATPlite luminescence; Mn2+ added to activate the integrin | inhibition, % at 10 µM | actives 0.54% (n = 93,000);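 active = primary inhibition of 50% or more at 10 µM, then 40% or more on retest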
# Mac1 fbg enh: enhancers of human CD11b/CD18 binding to fibrinogen. AID 1499. actives 0.07% (n = 93,000). K562 CD11b/CD18 adhesion to fibrinogen, ATPlite luminescence. P05107+P11215. activation, % at 10 µM;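 active = 10 µM primary screen giving 50% or more activity, confirmed by 40% or more on retest at that dose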
# MT1-MMP txn act: activates MT1-MMP transcription | HT1080 MT1-MMP promoter luciferase reporter, luminescence, overnight; hits give high values | activation factor at 10 µM | actives 0.16% (n = 86,000) | AID 750;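 active = activation factor of at least 2 for MT1-MMP transcription at 10 µM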
# RORA act: activators of human nuclear receptor RORA; P35398; CHO-K1 Gal4-RORA LBD luciferase reporter, luminescence; percent increase over mock-subtracted basal signal; AID 560; activation, % at 10 µM; actives 1.5% (n = 65,000);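 active = activation above the mean of all tested compounds plus 3 SD, cut at about 49% in these data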;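 also: 0% = DMSO-treated RORA cells and 100% = added signal equal to DMSO minus mock-transfected cells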
# Candida biofilm: kills Candida albicans biofilms | C. albicans biofilm + clotrimazole, Alamar Blue | inhibition, % at 6 µM | actives 0.14% (n = 85,000) | AID 834;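 active = inhibition above 20%; inactive = inhibition below 20%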;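 also: preformed 24 hr biofilms exposed to compound for 48 hr; 0% = biofilm without compound and 100% = blank killed by clotrimazole plus chlorhexidine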
# Starred values were filed as active, the others as inactive; / = not tested or not shown. Sampled rows, rich in hits. Any-hit rate of the full collection: about 2.2%.
SMILES,SF1 activator,Mac1 fbg inh,Mac1 fbg enh,MT1-MMP txn act,RORA act,Candida biofilm
NC(=O)c1ccsc1NC(=O)c1ccc(S(=O)(=O)N2CCCCC2)cc1,35.5,-10.0,0.3,1.3,77.6*,12.3
CN1C(=O)CSc2ccc(NC(=O)N3CCc4ccccc43)cc21,104.8*,-5.0,-1.8,1.2,74.8*,3.5
O=C(O)CCc1nc(-c2ccc(Cl)cc2)no1,-0.6,1.4,2.1,/,-10.0,/
COc1ccccc1-c1c(C(F)(F)F)oc2cc(OCC(=O)Nc3cc(C)ccc3C)ccc2c1=O,/,8.2,4.8,/,/,/
COc1ccc(-c2nnc3sc(-c4ccco4)nn23)cc1OC,-16.9,-16.9,-1.6,1.1,0.1,-2.6
Cn1c(SC/C=C/c2ccccc2)nnc1-c1cnccn1,5.0,3.5,4.1,1.2,8.6,-1.5
Cc1ccc(NC(=O)CCCCCCCCCCC2COCCO2)c(C)c1 (stereo not given),/,34.8,14.8,/,/,/
Cc1ccc(C(=O)Nc2nc3ccccc3n2CCN2CCCC2)cc1,38.5,13.1,-2.4,1.8,61.8*,5.4
O=C(NCCc1c[nH]c2ccccc12)c1cnc2sccn2c1=O,59.8*,-4.2,4.1,1.8,38.5,-5.3
CCOc1ccccc1NC1c2ccccc2C(=O)N1c1ccc(C)cn1 (stereo not given),12.9,0.3,-4.5,1.1,63.1*,6.4
Cc1nn(-c2nc3ccccc3[nH]2)c(N)c1-c1ccccc1,31.2,/,/,1.8,54.3*,7.3
Nc1nc(CSc2ccccn2)nc(Nc2ccccc2)n1,58.4*,2.7,1.0,1.1,24.1,7.6
O=C(O)CCn1cc(/C=C\C(=O)c2ccc(Cl)cc2)c(-c2cccc(Br)c2)n1,/,53.0*,25.3,/,/,/
COc1cccc(-c2noc(-c3cccnc3)n2)c1,21.5,14.3,4.0,1.4,86.1*,0.5
CCOC(=O)CN1C(=O)CN(c2ccc(C)c(C)c2)C1=O,/,-1.5,4.7,/,/,/
Cc1nc2ccc(Cl)cc2nc(C)/c1=N\O,52.5*,3.8,-0.1,1.4,34.6,8.9
CC(=O)c1ccc(NC(=O)Nc2cccc(Cl)c2)cc1,/,96.8*,-6.7,1.1,/,3.6
CC(=O)Nc1cc(C(C)(C)C)c(O)c(C(C)(C)C)c1,/,-65.0,-3.0,1.2,/,67.8*
Nc1c(C(=O)Nc2ccc3c(c2)OCCO3)nnn1CCc1ccccc1,92.4*,-2.2,-1.1,1.1,141.9*,-0.1
CC(CCc1ccccc1)NC(=O)C(Cc1ccccc1)NS(=O)(=O)c1cccs1 (stereo not given),/,7.1,1.0,1.3,/,33.0*
O=C(NCC1CCCO1)C1CC1(c1ccccc1)c1ccccc1 (stereo not given),/,9.7,4.5,/,/,/
CN(C)CCCN1C(=O)C(=O)/C(=C(/O)c2ccc3c(c2)OCCO3)C1c1ccccn1 (stereo not given),20.4,/,/,1.2,14.9,/
CCOC(=O)C(C)Sc1nnc(NC(=O)c2ccc(C)c([N+](=O)[O-])c2)s1 (stereo not given),/,65.5*,-4.8,/,/,/
Cc1ccc(OCc2ccc(C(=O)N3CCOCC3)cc2)cc1C,45.7,-3.1,4.1,1.4,52.2*,6.2
O=C(Nc1nc2ccccc2n1CCN1CCCC1)c1ccc(Cl)cc1,55.4*,3.1,-0.9,1.5,99.4*,5.5
SMILES,SF1 activator,Mac1 fbg inh,Mac1 fbg enh,MT1-MMP txn act,RORA act,Candida biofilm
O=C(CSCc1ccccc1)N1CCN(Cc2ccc3c(c2)OCO3)CC1,15.0,/,/,1.2,-6.8,6.1
COc1cccc(C(=O)Nc2cccc(SC)c2)c1,80.7*,9.6,0.3,1.1,51.3*,2.9
Cn1cc(Cl)c(-c2nc3ccccc3[nH]2)n1,44.1,3.2,-0.1,1.2,55.6*,4.4
Cn1c(NCc2ccccc2Cl)nc2ccccc21,45.9,/,/,1.2,50.2*,0.3
CC(=O)N1C2(C=CC1(C)C(=O)NCCN1CCOCC1)CCCCC2 (stereo not given),/,/,/,1.2,/,/
O=C(Nc1ccc2nc(-c3ccc(Br)o3)[nH]c2c1)c1cccs1,6.0,-16.1,1.8,1.3,61.5*,-6.5
CCOC(=O)C(CC)n1cnc2c(cnn2-c2ccc(Cl)cc2)c1=O (stereo not given),17.8,7.8,0.4,1.2,12.4,-0.1
Cc1nnc(SCC(=O)Nc2ccccc2C(=O)NC2CC2)s1,/,-0.1,2.4,/,/,/
O=C(Nc1ccc(Cn2cccn2)cc1)c1ccc(COc2ccc(Br)cc2)cc1,/,-4.8,52.1*,/,/,/
CC(C)Oc1ccc2c(=O)c(-c3ccccc3)coc2c1,31.3,/,/,1.5,-10.4,6.6
CCC#CCOCC(=O)Nc1ccccc1,/,/,/,1.3,/,/
Cc1ccc(S(=O)(=O)CC2CSc3nc(N)cc(=O)n32)cc1 (stereo not given),-13.3,0.9,-2.6,1.1,-6.8,6.2
COc1ccc(-c2cc(-c3ccc(OC)c(OC)c3)n[nH]2)c(O)c1,/,37.5,-2.5,2*,/,9.5
Clc1ccccc1OCCn1cnc2ccccc21,-7.7,6.3,-3.4,1.3,51.1*,7.3
CCCOc1ccc(Br)cc1CSC(=N)N,/,101.6*,-7.0,/,/,/
O=C1CN(C(=O)c2cc3ccccc3o2)c2ccccc2N1,/,2.3,2.9,/,/,/
Cc1nc2c(C(=O)N3CCCCC3)cnn2c(C)c1Cc1ccccc1F,41.6,23.6,-2.1,1.2,75.5*,-3.6
Cc1ccc2cc(CN(Cc3ccco3)C(=O)c3cccs3)c(=O)[nH]c2c1,44.8,-26.4,8.0,0.8,76.2*,2.5
COc1cc(C(=O)Nc2ccc3c(c2)OCO3)ccc1-n1cnnn1,-0.3,-12.7,0.4,1,-7.9,/
Cc1nn(-c2nc3ccccc3s2)c(N)c1Sc1ccc(F)cc1,63.0*,-8.1,7.3,1.9,25.9,7.2
CC(C)CC(=O)Nc1cccc(-c2nc3ccccc3o2)c1,0.0,-0.7,-3.7,1,-7.8,-1.7
COc1ccc(OC)c(N=c2oc3cc(O)ccc3cc2C(N)=O)c1,43.4,-13.2,-2.6,1,68.5*,5.0
Nc1nonc1C(=O)NCCNS(=O)(=O)c1ccc(F)cc1,/,-15.8,6.4,/,/,/
O=C(Cc1coc2ccc3ccccc3c12)N1CCc2ccccc21,/,16.4,-2.2,0.9,/,3.4
Nc1ccccc1NC1=CC(=O)CC(c2ccco2)C1 (stereo not given),4.7,4.0,-1.2,1.1,21.1,3.5
Cc1ccc(NC(=O)CN2C(=O)S/C(=C\c3cccn3-c3cccc(C(=O)O)c3)C2=O)c(C)c1,/,-17.4,87.0*,/,/,/
Cn1c(N2CCOCC2)nc(-c2ccccc2)c1-c1ccccc1,2.1,14.8,-3.0,1.2,-10.2,/
COc1ccc2nc(NC(C)=O)sc2c1,/,/,/,1.8,/,-0.8
